KCNQ1 inh – blocks the human KCNQ1 potassium channel | CHO-K1 KCNQ1, FluxOR thallium flux fluorescence; active compounds read high | 1.3% of 310,000 active | AID 2642 | B-score at 10 µM | P51787;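 active = compounds whose thallium flux B-score, printed positive for inhibition, exceeds three library SD while starting fluorescence stays within three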;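 note: channel opened by potassium depolarization with thallium stimulus after 20 min compound exposure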
KCNK9 inh – human KCNK9 channel inhibition | B-score at 10 µM | Q9NPC2 | AID 488922 | HEK293 KCNK9, FluxOR thallium flux fluorescence; active compounds read low | 1.2% of 310,000 active;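 active = ratio B-score over 3 SD below the library mean, with starting fluorescence within 5 SD of its mean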;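 note: negative B-score means less thallium flux so channel inhibition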
Cl transport mod – modulates chloride dependent transport by human KCC2; Q9H2X9; KCC2 cells, thallium flux FluoZin-2 fluorescence; B-score of Tl+ flux slope (higher = more flux/activation; lower = inhibition) at 10 µM; 2.2% of 190,000 active;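 active = thallium flux slope and its plate-corrected score both differing from the plate sample mean at a set confidence after two filtering rounds, in either direction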;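 note: slope of fluorescence scaled to starting intensity during 10 to 20 s after thallium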
Target sequence (Q9H2X9 whole entry, looked up): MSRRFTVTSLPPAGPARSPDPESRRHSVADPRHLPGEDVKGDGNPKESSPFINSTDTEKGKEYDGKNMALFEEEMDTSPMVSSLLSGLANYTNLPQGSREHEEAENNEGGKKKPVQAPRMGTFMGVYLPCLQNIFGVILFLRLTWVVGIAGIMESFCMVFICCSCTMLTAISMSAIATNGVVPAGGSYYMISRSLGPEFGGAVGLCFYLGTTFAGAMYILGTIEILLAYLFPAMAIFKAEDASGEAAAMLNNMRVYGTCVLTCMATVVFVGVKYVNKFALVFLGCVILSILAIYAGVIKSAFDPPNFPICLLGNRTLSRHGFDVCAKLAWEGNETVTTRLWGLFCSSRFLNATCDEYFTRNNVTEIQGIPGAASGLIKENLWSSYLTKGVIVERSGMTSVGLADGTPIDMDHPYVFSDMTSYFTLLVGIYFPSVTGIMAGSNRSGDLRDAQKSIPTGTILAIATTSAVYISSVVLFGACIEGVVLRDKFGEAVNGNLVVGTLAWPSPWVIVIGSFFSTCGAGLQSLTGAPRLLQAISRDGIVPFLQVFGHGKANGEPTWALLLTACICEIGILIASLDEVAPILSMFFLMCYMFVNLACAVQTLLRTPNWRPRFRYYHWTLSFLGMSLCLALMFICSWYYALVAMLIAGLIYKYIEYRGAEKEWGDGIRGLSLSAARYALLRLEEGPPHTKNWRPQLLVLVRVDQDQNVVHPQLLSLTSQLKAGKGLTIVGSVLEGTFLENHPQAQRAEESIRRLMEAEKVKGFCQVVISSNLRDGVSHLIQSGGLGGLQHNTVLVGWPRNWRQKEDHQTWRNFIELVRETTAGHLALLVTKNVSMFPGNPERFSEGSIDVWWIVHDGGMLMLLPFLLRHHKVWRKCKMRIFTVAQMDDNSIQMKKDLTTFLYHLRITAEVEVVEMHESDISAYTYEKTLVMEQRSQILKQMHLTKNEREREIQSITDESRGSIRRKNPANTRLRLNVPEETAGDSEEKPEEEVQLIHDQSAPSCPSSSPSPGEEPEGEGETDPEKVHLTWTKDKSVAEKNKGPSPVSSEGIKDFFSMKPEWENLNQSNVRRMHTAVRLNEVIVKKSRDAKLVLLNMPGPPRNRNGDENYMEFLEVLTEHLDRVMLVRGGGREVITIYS
KCNQ1 act – potentiates or activates the human KCNQ1 potassium channel | 0.35% of 310,000 active | P51787 | B-score at 10 µM | CHO-K1 KCNQ1, thallium flux FluxOR fluorescence; active compounds read high | AID 2648;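 active = fluorescence ratio B-score, a plate-corrected score, at least three library SD, with initial intensity B-score within 5 SD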
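System: Stable KCNQ1 CHO-K1 line | Incubation: 90 min dye loading and 20 min compound exposure, both at room temperature | Measure: Ratio B score | Medium: Assay buffer for compound exposure, DMSO matched across wells | Compound dosing: Single-concentration screen | Probe or stimulus: K+/Tl+ depolarizing stimulus | Measured by: Kinetic FluxOR fluorescence, 10 s baseline plus 110 s post-stimulus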
KCNK3 inh – human KCNK3 channel inhibition, primary screen. O14649. CHO-KCNK3 thallium flux, FluxOR fluorescence; active compounds read low. B-score at 10 µM. 0.84% of 340,000 active;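 active = B-score under library mean minus 4 SD, starting fluorescence ratio at most library mean plus 5 SD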;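 note: more negative B-score means stronger inhibition of thallium flux through KCNK3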
hERG protect – shields human hERG channel from block by proarrhythmic agents; CHO-hERG, FluxOR thallium flux, dofetilide IC70 present; activation (rescue from dofetilide block), less the hit threshold, % at 10 µM; 0.51% of 310,000 active; Q12809;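 active = activation above the mean of controls blocked by dofetilide plus 5 SD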;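 note: thallium influx through hERG after potassium depolarization seen as dye fluorescence rise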
A number is an active result; . = inactive; / = no result shown. Most compounds without a hit are left out; they make up all but 4.1% or so of the library.

SMILES	KCNQ1 inh	KCNK9 inh	Cl transport mod	KCNQ1 act	KCNK3 inh	hERG protect
CN1CCN(C(=O)C2=C[C@@H](c3coc4ccccc4c3=O)C[C@@H](OCc3ccc(CO)cc3)O2)CC1	.	.	.	.	.	.
COc1ccc(C2=NN(C(=O)CN3CCCCC3)C(c3ccc(C)cc3)C2)cc1 (stereo not given)	6	.	.	.	.	.
COc1ccccc1CNC(=O)CN1C(=O)NC2(CCCCCC2)C1=O	/	/	/	/	.	/
CC(C)CCn1c(SCC(=O)N2CC(=O)Nc3ccccc32)nc2scc(-c3cccs3)c2c1=O	.	.	.	.	.	.
O=C(Nc1ccccc1Cl)c1cccc(NC(=O)C2CCCC2)c1	.	-6.92	/	.	.	.
Cc1ccc(C)c(S(=O)(=O)N2CCN(C(=O)[C@H](Cc3ccccc3)NC(=O)c3ccco3)CC2)c1	/	/	/	/	.	/
CCOC(=O)C(C)On1c(-c2ccccc2)nc2ccc([N+](=O)[O-])cc21 (stereo not given)	.	.	.	.	.	.
O=C(O)C(c1ccccc1)N1C(=O)/C(=C\c2ccc(-c3ccc(Br)cc3)o2)SC1=S (stereo not given)	.	.	/	.	.	.
Cc1ccc(C)n1-c1ccc(C(=O)Nc2ccccc2F)cc1	.	.	.	.	.	.
COn1c(=O)c(-c2ccccc2)[n+]([O-])c2ccccc21	.	.	/	.	.	.
Cn1c(CN2CCN(CCO)CC2)c(C#N)c2ccccc21	.	.	.	.	.	.
CN1CCN(c2ccccc2NC(=O)c2ccc(-c3ccccc3)cc2)CC1	.	.	.	.	-8.8	.
CC(C)(C)c1ccc(OCc2ccc(C(=O)N/N=C/c3ccc([N+](=O)[O-])cc3)o2)cc1	7	.	.	.	.	.
CCCCN(C(=O)c1cc(-c2ccco2)nc2ccccc12)c1c(N)n(CCC)c(=O)[nH]c1=O	/	/	/	/	.	/
Cn1c(SCc2cccc(C#N)c2)nc2ccccc2c1=O	.	-7	/	.	.	.
CC(C)Cn1c(N)c(C(=O)COC(=O)c2cc(F)cc(F)c2)c(=O)n(C)c1=O	.	.	.	.	.	.
C/C(=N\Nc1nc2ccccc2[nH]1)c1ccc(Cl)s1	.	.	.	11	.	.
COc1cc(/C=N/NC(=O)Cn2nc([N+](=O)[O-])cc2C)cc(Br)c1OCc1ccccc1	.	.	/	.	-9.9	.
CSCCC(N=C1NS(=O)(=O)c2ccccc21)C(=O)N1CCCC(C(N)=O)C1 (stereo not given)	.	.	/	.	.	.
COCCCn1c(=O)c2ccccc2n(Cc2ccc(C)cc2)c1=O	.	-7.7	/	.	.	.
COc1ccccc1N1C(=O)C2C(C(=O)c3ccccc3)=NN(c3ccc(Br)cc3)C2C1=O (stereo not given)	.	-7.2	.	.	.	.
CS(=O)(=O)N(CC(=O)N1CCc2ccccc2C1)c1cccc(F)c1	.	.	/	.	.	11
Cn1c(SCc2ccc(F)cc2Cl)nc2ccccc2c1=O	/	/	/	/	-8.9	/
COCCNC(=O)C(c1ccncc1)N(C(=O)Cn1nnc2ccccc21)c1ccc(OC)cc1 (stereo not given)	.	.	.	.	.	5.0
O=C(NNc1c(F)c(F)cc(F)c1F)c1cc2ccccc2oc1=O	.	.	.	.	.	9.9
SMILES	KCNQ1 inh	KCNK9 inh	Cl transport mod	KCNQ1 act	KCNK3 inh	hERG protect
CCOC(=O)c1c(NS(=O)(=O)Cc2ccccc2)sc2c1CCCC2	.	.	144	.	.	78
Cc1ccc2c(c1)C1CN(C)CCC1N2Sc1ccccc1[N+](=O)[O-] (stereo not given)	.	.	.	.	.	.
CN(C)Cc1nc2ccccc2c(=O)n1Cc1nc(-c2cccc([N+](=O)[O-])c2)cs1	.	-7.6	.	.	.	.
O=C(NN1C(=O)/C(=C/c2cc([N+](=O)[O-])ccc2O)SC1=S)c1ccccc1O	.	.	/	.	/	.
CCn1cc(Br)c(C(=O)Nc2ccccc2C(=O)OC)n1	.	-6.6	.	.	.	.
CCc1nc(SCC(=O)N2c3ccccc3CC2C)c2c(C)c(C)sc2n1 (stereo not given)	6	.	.	.	.	.
O=C(c1ccc(Cl)c(S(=O)(=O)N2CCCC2)c1)N1CCN(Cc2ccccc2)CC1	/	/	/	/	.	/
COc1ccc(CCN2C(=O)CSC2=S)cc1OC	.	.	/	.	.	4.7
Cc1cc(C)c(Nc2ncccc2C(=O)O)c(C)c1	.	.	.	.	.	5.8

Assay outcomes: PubChem, several laboratories
